This note sets out measurements from paper PMC4553143 (Circulation research, 2015).

In test [1] the test system is granzyme B activity. Format: in vivo, mouse. In outline: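 Male CMy-Tg and C57BL/6 WT mice (10–12 weeks) received OT-1 CD8+ T cells i.p. in PBS (2.0, 3.5 or 5.0 × 10^6). Dexamethasone 0.75 mg/kg or PBS i.p. daily, days 1–4. Day 4: probe i.v. (50 μL, 1 μmol/L in PBS) or ProSense 680 (2 nmol/150 μL). After 24 h: FMT-CT under anaesthesia; ex vivo FRI, 680 nm channel.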

Test [2] has as its system CMy-Tg mice. The test can be described thus: Survival study in CD8+ T cell-mediated myocarditis. It counts as in vivo, mouse. The settings on record: 0.75 mg/kg i.p. for 4 days; 2.0 × 10^6 OT-1 cells; n = 8. In outline: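 Male CMy-Tg and WT C57BL/6 mice (10–12 weeks) received 2.0, 3.5 or 5.0 × 10^6 OT-1 CD8+ T cells i.p. in PBS. Dexamethasone 0.75 mg/kg/day, freshly dissolved in sterile PBS, given i.p. in 100 μL on days 1–4 after cell transfer; controls received PBS. Survival followed for 28 days; Kaplan–Meier analysis, n = 8 per group.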

Test [3] concerns CMy-Tg mice. Description: Heart and serum markers and histology in CD8+ T cell-mediated myocarditis. It counts as in vivo, mouse. The settings on record: CMy-Tg mice 5 days post transfer of 3.5 × 10^6 OT-1 CD8+ T cells. In outline: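 CMy-Tg (n = 12) and WT (n = 4) mice received 3.5 × 10^6 OT-1 CD8+ T cells. PBS vehicle or dexamethasone (0.75 mg/kg) i.p. on days 1–4. Hearts and serum collected at day 5. Heart granzyme B and cleaved caspase-3 measured by Western blot, normalized to GAPDH. Serum granzyme B, interferon-γ and cardiac troponin-I assayed. P values versus vehicle of each strain.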

Test [4] relates to OT-1 CD8+ T cells / CMy-Tg cardiomyocytes. Description: Granzyme B expression in OT-1 CD8+ T cells and co-cultures in vitro. Format: cell-based, mouse.
Test [5] has as its system chymotrypsin. Description: Enzymatic assay of nanoprobe activation. Format: biochemical. The settings on record: chymotrypsin 0.01 mg/mL, 82-fold excess activity; n = 3.
Test [6] addresses T1, granzyme B in lysates of CD8+ T cells (Mus musculus, UniProt P04187).
T1 sequence (P04187 21-247): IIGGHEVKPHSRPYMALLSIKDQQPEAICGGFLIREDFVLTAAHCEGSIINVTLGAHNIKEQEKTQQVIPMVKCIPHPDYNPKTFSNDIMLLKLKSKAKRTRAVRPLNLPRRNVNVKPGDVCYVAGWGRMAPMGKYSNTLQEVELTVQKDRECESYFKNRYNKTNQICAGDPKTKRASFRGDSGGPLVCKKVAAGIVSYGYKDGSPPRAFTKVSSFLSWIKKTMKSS
Description: Probe activation by lysates of CD8+ T cells. Format: biochemical.

In test [7] the test system is granzyme B activity. The test can be described thus: Ex vivo FRI in cardiac myosin-induced experimental autoimmune myocarditis. Also on record: species or system mouse. The settings on record: 24 hours post probe injection, 21 days after immunization. Summed up:
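Balb/cByJ mice were immunized with a murine α-myosin H chain-derived peptide (n = 16); controls received PBS instead (n = 4). Granzyme B-sensitive probe given i.v. on day 20. One day later, excised hearts and sections were imaged by microscopic ex vivo FRI in the 680 nm channel. Exposure: 1 min for tissue, 30 min for heart sections.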

In the case of `C[C@@H]1C[C@H]2[C@@H]3CCC4=CC(=O)C=C[C@]4(C)[C@@]3(F)[C@@H](O)C[C@]2(C)[C@@]1(O)C(=O)CO` [dexamethasone], the “granzyme B activity, fluorescence intensities in hearts” value in test [1] (dexamethasone administration in vivo, vehicle 504±263, P=0.002) turned out to be 194±77 fluorescence intensities. Also, in test [2], the “survival of CMy-Tg mice” value is “survived for 28 days”. Further, in test [3], the “serum concentrations of granzyme B, interferon-γ, and cardiac troponin-I” value is “limited these increases”. The “protein levels of granzyme B and active caspase-3 in hearts” value in test [3] (Western blot) is recorded as “reduced these concentrations”. Further, the “granzyme B protein concentrations in OT-1 CD8+ T cells and their culture medium” value in test [4] (48 hours of anti-CD3 stimulation) is on record as “did not mute this rise”. Moreover, the “probe signals colocalized with granzyme B activity” value in test [4] (CMy-Tg cardiomyocytes co-cultured with OT-1 CD8+ T cells, confocal microscopy) is recorded as “decreased the probe signals”.
As for “GIEFDSGGC [granzyme B-sensitive nanoprobe]”, in test [5], the “probe activation on incubation with chymotrypsin” value is “activation comparable in intensity to Granzyme B”. For the same compound, the “fluorescent signal from the probe incubated with lysates” value in test [6] (lysates of Balb/c WT CD8+ T cells stimulated with anti-CD-3, 48 hours) is “increased above baseline after 48 hours”; in test [6] (lysates of granzyme B-deficient CD8+ T cells) it was “did not demonstrate a comparable increase”. For the same compound, the “signal compared with ProSense 680” value in test [1] (CD8+ T cell-mediated myocardial injury model) is “substantially higher signal”. The “signals from the probe in heart tissues and sections, EAM Balb/cByJ vs WT mice” value in test [7] is on record as “higher signals”.
